Experimental findings from ChEMBL document CHEMBL4196192, “MEPicides: α,β-Unsaturated Fosmidomycin Analogues as DXR Inhibitors against Malaria” (J Med Chem, 2018) are described below.

Molecules are shown by their SMILES. The source made the active and inactive calls. The calls are words filed in the database; no cut-off is given here.

A word on the inhibition: it is the drop in the measured response relative to a control, in per cent. As a reminder, the IC50 is the point on the concentration scale where inhibition reaches its midpoint.

The target of data set [1] is T1, 1-deoxy-D-xylulose 5-phosphate reductoisomerase, apicoplastic (Plasmodium falciparum (isolate 3D7)) (UniProt Q8IKG4).
T1 sequence (whole entry): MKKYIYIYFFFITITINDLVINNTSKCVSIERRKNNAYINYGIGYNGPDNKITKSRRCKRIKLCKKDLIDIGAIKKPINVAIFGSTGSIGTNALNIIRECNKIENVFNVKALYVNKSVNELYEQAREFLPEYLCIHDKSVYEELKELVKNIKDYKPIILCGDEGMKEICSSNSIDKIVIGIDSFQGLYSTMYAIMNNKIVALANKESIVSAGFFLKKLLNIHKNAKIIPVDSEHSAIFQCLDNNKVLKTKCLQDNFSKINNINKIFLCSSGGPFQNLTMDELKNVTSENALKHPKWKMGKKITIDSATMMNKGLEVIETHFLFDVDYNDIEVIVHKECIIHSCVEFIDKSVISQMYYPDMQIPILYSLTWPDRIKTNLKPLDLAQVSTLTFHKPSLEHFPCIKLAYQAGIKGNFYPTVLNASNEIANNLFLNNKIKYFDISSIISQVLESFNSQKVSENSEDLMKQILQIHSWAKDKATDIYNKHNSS
Put plainly: Inhibition of Plasmodium falciparum DXR assessed as reduction in NADPH oxidation at 100 uM in presence of DOXP by UV-visible spectrophotometry. The procedure, abridged: (§1)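 Recombinant P. falciparum DXR (0.86 μM) in 100 mM Tris pH 7.8, 25 mM MgCl2, 150 μM NADPH, at 37 °C; inhibitor at a single 100 μM; reaction started with 144 μM DOXP; NADPH oxidation followed at 340 nm by UV-vis spectrophotometry; percent remaining activity; duplicate.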

Data set [2] concerns Plasmodium falciparum. As to the kind of experiment: Growth inhibition of Plasmodium falciparum 3D7 asynchronous cultures by PicoGreen dye based assay. Type of data set: functional, organism-based.
Data set [3] deals with Plasmodium falciparum. As to the kind of experiment: Growth inhibition of Plasmodium falciparum containing had1 mutation at 0.01 to 100 uM by PicoGreen dye based assay. In kind it is functional, organism-based.
The subject of data set [4] is Plasmodium falciparum. Put plainly: Growth inhibition of Plasmodium falciparum. In kind it is functional, organism-based.
Data set [5] has as its system HepG2. As to the kind of experiment: Cytotoxicity in human HepG2 cells. In kind it is cell-based.
Data set [6] in a line: Selectivity index, ratio of IC50 for cytotoxicity in human HepG2 cells to IC50 for growth inhibition of Plasmodium falciparum 3D7 asynchronous cultures. Type of data set: toxicity, cell-based. The settings on record: read-out: Ratio IC50.
Data set [7] is described as follows: Half life in mouse liver microsomes. In kind it is ADME, microsome. For orientation: Liver microsomes are vesicles of endoplasmic reticulum, rich in cytochrome P450 enzymes.
Data set [8] can be described thus: Half life in mouse plasma. In kind it is ADME, cell-free.
Data set [9] has as its system Plasmodium falciparum. Put plainly: Growth inhibition of Plasmodium falciparum 3D7 asynchronous cultures at 0.01 to 100 uM incubated for 72 hrs in presence of excess IPP by PicoGreen dye based assay. In kind it is functional, organism-based.
In data set [10] the test system is Plasmodium falciparum. Put plainly: Resistance index, ratio of IC50 for Plasmodium falciparum containing had1 mutation to IC50 for growth inhibition of wild type Plasmodium falciparum 3D7 asynchronous cultures. Type of data set: functional.
Data set [11] concerns Plasmodium falciparum. Put plainly: Growth inhibition of Plasmodium falciparum containing had1 mutation expressing GFP-HAD1 by PicoGreen dye based assay. Type of data set: functional, organism-based.
The target in data set [12] is T2, 1-deoxy-D-xylulose 5-phosphate reductoisomerase, apicoplastic (Plasmodium falciparum (isolate 3D7), UniProt Q8IKG4).
T2 sequence (Q8IKG4 whole entry): T1 sequence (whole entry)
As to the kind of experiment: Inhibition of Plasmodium falciparum DXR assessed as reduction in NADPH oxidation in presence of DOXP by UV-visible spectrophotometry. A digest of the protocol:
(§2)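 Recombinant P. falciparum DXR (0.86 μM) in 100 mM Tris pH 7.8, 25 mM MgCl2 and 150 μM NADPH at 37 °C. Reaction started with 144 μM DOXP. NADPH oxidation followed at 340 nm by UV–visible spectrophotometry. Compounds were screened first at a single 100 μM concentration as percent remaining activity. Assays were run in duplicate.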

Data set [13] has as its system Plasmodium falciparum. As to the kind of experiment: Effect on DXR protein level in Plasmodium falciparum 3D7 at 5 times growth inhibitory IC50 incubated for 10 hrs by LC-MS/MS method. In kind it is organism-based.
Data set [14] concerns the target T1, 1-deoxy-D-xylulose 5-phosphate reductoisomerase, apicoplastic (Plasmodium falciparum (isolate 3D7)). Put plainly: Inhibition of DXR in Plasmodium falciparum 3D7 assessed as reduction in MEP levels at 5 times growth inhibitory IC50 incubated for 10 hrs by LC-MS/MS method.
The target is the same in data set [15]. Put plainly: Inhibition of DXR in Plasmodium falciparum 3D7 assessed as reduction in CDP-ME levels at 5 times growth inhibitory IC50 incubated for 10 hrs by LC-MS/MS method.
The target is the same in data set [16]. As to the kind of experiment: Inhibition of DXR in Plasmodium falciparum 3D7 assessed as reduction in MEcPP levels at 5 times growth inhibitory IC50 incubated for 10 hrs by LC-MS/MS method.
Data set [17] has as its system Plasmodium berghei. As to the kind of experiment: Antimalarial activity against luciferase-expressing Plasmodium berghei ANKA infected in Swiss Webster mouse assessed as reduction in parasitemia by measuring reduction in luciferin signal intensity at 20 mg/kg, ip administered daily for 5 days starting from 2 days post infection by luciferase-luciferin based reporter assay relative to untreated control. Type of data set: functional.

Data set [18] has as its system Plasmodium berghei. As to the kind of experiment: Antimalarial activity against luciferase-expressing Plasmodium berghei ANKA infected in Swiss Webster mouse assessed as reduction in parasitemia by measuring reduction in luciferin signal intensity at 50 mg/kg, ip administered daily for 5 days starting from 2 days post infection by luciferase-luciferin based reporter assay relative to untreated control. Type of data set: functional, organism-based. Background: A reporter such as luciferase makes a cellular process visible.

Data set [19] has as its system Mus musculus. As to the kind of experiment: Toxicity in luciferase-expressing Plasmodium berghei ANKA infected Swiss Webster mouse assessed as induction of adverse events at 20 mg/kg, ip administered daily for 5 days starting from 2 days post infection. In kind it is organism-based. The settings on record: in vivo. The procedure, abridged: (§3)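 Female Swiss Webster mice (25–30 g) infected ip with 10^3 luciferase-expressing P. berghei, then given ip doses daily for 5 days from day 2 in 2% methylcellulose/0.5% Tween 80 vehicle, groups of five; mice observed for adverse effects over the dosing period.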

The subject of data set [20] is Mus musculus. As to the kind of experiment: Toxicity in luciferase-expressing Plasmodium berghei ANKA infected Swiss Webster mouse assessed as induction of adverse events at 50 mg/kg, ip administered daily for 5 days starting from 2 days post infection. In kind it is organism-based. The settings on record: in vivo. The procedure, abridged:
as §3

The target of data set [21] is T1, 1-deoxy-D-xylulose 5-phosphate reductoisomerase, apicoplastic (Plasmodium falciparum (isolate 3D7)). As to the kind of experiment: Inhibition of Plasmodium falciparum DXR assessed as remaining enzyme activity by measuring NADPH oxidation at 100 uM in presence of DOXP by UV-visible spectrophotometry. A digest of the protocol: as §1
The subject of data set [22] is Plasmodium berghei. As to the kind of experiment: Antimalarial activity against luciferase-expressing Plasmodium berghei ANKA infected in Swiss Webster mouse assessed as reduction in parasitemia at 20 mg/kg, ip administered daily for 5 days starting from 2 days post infection by luciferase-luciferin based reporter assay. In kind it is functional, organism-based.
For data set [23], the target named is T2, 1-deoxy-D-xylulose 5-phosphate reductoisomerase, apicoplastic. As to the kind of experiment: Inhibition of Plasmodium falciparum DXR. The procedure, abridged:
as §2

As to `CC(=O)N(C/C=C/P(=O)(O)O)OCc1ccc(C(C)C)cc1`, in [1], the inhibition is over 75%. The compound also returned an IC50 in data set [2] of 1.1 µM. The “growth inhibition (GI)” value in data set [3] was “inactive”.
`CC(=O)N(C/C=C/P(=O)(OCOC(=O)C(C)(C)C)OCOC(=O)C(C)(C)C)OCc1ccc(C(C)C)cc1`: in [2], the IC50 is 55.2 µM.
On to `CC(=O)N(C/C=C/P(=O)(O)O)OCc1ccc(-c2ccccc2)cc1`, for which the inhibition in [1] is over 75%. In addition, the IC50 in data set [2] was found to be 2.3 µM.
Regarding `O=CN(O)CCCP(=O)(O)O` [FOSMIDOMYCIN SODIUM], the IC50 was 0.09 to 0.35 µM in data set [4] and 1.09 µM in [2]. Besides, in data set [1], the inhibition was over 75%.
For the compound `O=CN(O)C/C=C/P(=O)([O-])O.[Na+]`, in data set [1], the inhibition is over 75%. Also, the results for the IC50 in data set [2] and in [5] were 0.019 µM and over 50 µM, respectively. The selectivity ratio in [6] was found to be 2630. Moreover, the t1/2 in data set [7] is over 1 h; in data set [8], over 2 h. Also, the “growth inhibition (GI)” value in [9] is “inactive”. Moreover, in data set [10], the “Ratio IC50” value is recorded as 3.4. For the same compound, the “growth inhibition (GI)” value in [11] was “Active”.
For `C[C@@H]1CC[C@H]2[C@@H](C)C(=O)O[C@@H]3O[C@@]4(C)CC[C@@H]1[C@]32OO4` [ARTEMISININ], in [2], the midpoint of inhibition, the IC50, lay at 0.0104 µM.
On to `CC(=O)N(O)C/C=C/P(=O)(O)O`, for which the IC50 in [12] came out at 0.206 µM; in data set [2] it was 0.202 µM. For the same compound, in data set [1], the inhibition was over 75%.
For `COC(=O)N(O)C/C=C/P(=O)(O)O`, the inhibition in [1] was over 75%. Further, the midpoint of inhibition in data set [2], the IC50, lay at 28.6 µM.
As for `CC(=O)N(C/C=C/P(=O)(O)O)OC(C)c1ccccc1` (configuration not stated), in [1], the inhibition is over 75%. In data set [2], this compound yielded an IC50 of 1.2 µM.
As for `CC(C)(C)C(=O)OCOP(=O)(/C=C/CN(O)C=O)OCOC(=O)C(C)(C)C`, the IC50 was 0.013 µM in data set [2] and over 50 µM in data set [5]. For the same compound, the Activity result in [13], in data set [19] and in [20] was “Non-Toxic” each time. Also, the t1/2 in [8] is under 0.083 h. Further, the “growth inhibition (GI)” value in data set [9] was “inactive”. Further, the inhibition result in data set [14], in data set [15] and in [16] was “Active” in each case. Moreover, the “growth inhibition (GI)” value in data set [11] was “Active”. The “log(activity)” value in [17] is on record as 3. Also, the result in data set [18] was Active.
For the compound `CC(=O)N(C/C=C/P(=O)(O)O)OCc1ccc2ccccc2c1`, in [21], the Activity is 25%. Further, the inhibition in data set [1] was over 75%. The IC50 in [2] was found to be 26.1 µM.
`COC(=O)N(O)C/C=C/P(=O)(OCOC(=O)C(C)(C)C)OCOC(=O)C(C)(C)C` returned an IC50 in [2] of 23.7 µM.
In the case of `CCN(CC)CCCC(C)Nc1ccnc2cc(Cl)ccc12` (configuration not stated), the result in [22] was Active.
`CC(=O)N(C/C=C/P(=O)(OCOC(=O)C(C)(C)C)OCOC(=O)C(C)(C)C)OCc1ccc2ccccc2c1`: half-maximal inhibition in [2] (IC50) was put at 50.5 µM.
In the case of `O=C(N(O)C/C=C/P(=O)(O)O)C(F)(F)F`, the Activity in data set [21] was determined as 37%. For the same compound, the inhibition in data set [1] is over 75%. The compound also gave an IC50 in data set [2] of 113 µM.
Regarding `CC(=O)N(O)C/C=C/P(=O)(OCOC(=O)C(C)(C)C)OCOC(=O)C(C)(C)C`, the IC50 in data set [2] is 0.018 µM.
In turn, `CC(=O)N(CCCP(=O)(OCOC(=O)C(C)(C)C)OCOC(=O)C(C)(C)C)OCc1ccc2ccccc2c1` showed a half-inhibitory concentration (IC50) in data set [4] of 33.2 µM.
In data set [2], `CC(=O)N(C/C=C/P(=O)(OCOC(=O)C(C)(C)C)OCOC(=O)C(C)(C)C)OCc1ccc(-c2ccccc2)cc1` returned an IC50 of 44.1 µM.
`CC(=O)N(O)CCCP(=O)(O)O`: the IC50 in [23] was 0.024 µM; in data set [4], 0.09 to 0.35 µM; in data set [12], 0.023 µM; in data set [2], 0.511 µM. For the same compound, the inhibition in data set [1] is over 75%.
As to `CC(C)(C)C(=O)OCOP(=O)(/C=C/CN(O)C(=O)C(F)(F)F)OCOC(=O)C(C)(C)C`, in data set [2], the IC50 was 14.3 µM.
